Experimental data: ChEMBL document CHEMBL3244406, “11,12-Secoprostaglandins. 5. 8-Acetyl- or 8-(1-hydroxyethyl)-12-hydroxy-13-aryloxytridecanoic acids and sulfonamide isosteres as inhibitors of platelet aggregation” (1978)
Calls of active or inactive are those of the source. The rule behind the calls is not given here.

Columns and labels:
Mus musculus [1] = organism: Mus musculus; assay: (§1) Induction of prostaglandin-like activity in CD-1 mouse ovary assessed as fold increase in [14C]-cAMP formation using ATP-[14C] substrate at 100 ug/ml after 30 mins incubation by PG assay; assay type: functional; settings: Female gonad
Platelet [2] = assay: Inhibition of bovine collagen-induced platelet aggregation isolated from po treated Hartley guinea pig after 1 hr treatment; assay type: functional; settings: Cavia porcellus
Summary of the method: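 Male Hartley guinea pigs (0.6-1.1 kg) dosed orally, suspended in 5 ml/kg EtOH-H2O Emulphor, three animals at each of three doses plus vehicle controls. Cardiac-puncture blood taken 1 h later, pooled per group, PRP spun at 200g for 10 min, platelets matched with PPP.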

Mus musculus [3] = organism: Mus musculus; assay: (§2) Induction of prostaglandin-like activity in CD-1 mouse ovary assessed as fold increase in [14C]-cAMP formation using ATP-[14C] substrate at 25 ug/ml after 30 mins incubation by PG assay; assay type: functional; settings: Female gonad
[4] = as §1; assay type: functional, Female gonad
[5] = (§3) Induction of prostaglandin-like activity in CD-1 mouse ovary assessed as fold increase in [14C]-cAMP formation using ATP-[14C] substrate at 10 ug/ml after 30 mins incubation by PG assay; assay type: functional, Female gonad
[6] = as §2; assay type: functional, Female gonad
Mus musculus [7] = organism: Mus musculus; assay: as §3; assay type: functional; settings: Female gonad
Platelet [8] = assay: Inhibition of bovine collagen-induced platelet aggregation isolated from ip treated Hartley guinea pig after 1 hr treatment; assay type: functional; settings: Cavia porcellus

Row | SMILES | Activity (Mus musculus [1]) | ED50 (Platelet [2]) | Activity (Mus musculus [3]) | fold change (FC) [4] | fold change (FC) [5] | fold change (FC) [6] | Activity (Mus musculus [7]) | ED50 (Platelet [8])
1 | CS(=O)(=O)N(C/C=C\CCCC(=O)O)C/C=C/C(O)COc1cccc(C(F)(F)F)c1 (configuration not stated) | inactive | 5 mg/kg | inactive | – | – | – | – | –
2 | CC(=O)C(CCCCCCC(=O)O)CCCC(O)COc1ccccc1OCc1ccccc1 (configuration not stated) | inactive | > 10 mg/kg | inactive | – | – | – | – | –
3 | CS(=O)(=O)N(CCCCCCC(=O)O)CCCC(O)COc1ccc(F)cc1 (configuration not stated) | – | 0.04 mg/kg | – | 11 | 2 | 7 | – | –
4 | CCCCCC(O)CCCC(CCCCCCC(=O)O)C(C)=O (mixture of isomers) | – | 6.5 mg/kg | – | 23 | 11 | 14 | – | –
5 | CC(O)C(CC#CCCCC(=O)O)CCCC(O)COc1ccc(F)cc1 (configuration not stated) | – | 0.04 mg/kg | inactive | 2 | – | – | – | –
6 | CS(=O)(=O)N(CCCCCCC(=O)O)CCCC(O)COc1ccccc1 (configuration not stated) | – | 1 mg/kg | inactive | 3 | – | – | – | –
7 | CC(O)C(CCCCCCC(=O)O)CCCC(O)COc1ccc(F)cc1 (configuration not stated) | – | 1 mg/kg | inactive | 3 | – | – | – | –
8 | CS(=O)(=O)N(CCCCCCC(=O)O)CCCC(O)CSc1ccc(F)cc1 (configuration not stated) | – | 6 mg/kg | – | 18 | 6 | 14 | – | –
9 | Cc1ccc(OCC(O)CCCN(CCCCCCC(=O)O)S(C)(=O)=O)cc1 (configuration not stated) | – | 5 mg/kg | – | 16 | 4 | 11 | – | –
10 | CC(O)C(CCCCCCC(=O)O)CCCC(O)COc1ccccc1F (configuration not stated) | inactive | 7.5 mg/kg | inactive | – | – | – | – | –
11 | COc1ccc(OCC(O)CCCN(CCCCCCC(=O)O)S(C)(=O)=O)cc1 (configuration not stated) | – | > 10 mg/kg | – | 16 | – | 3 | inactive | –
12 | CC(=O)C(CCCCCCC(=O)O)CCCC(O)COc1cccc(C(F)(F)F)c1 (configuration not stated) | inactive | > 10 mg/kg | inactive | – | – | – | – | –
13 | CC(O)C(CCCCCCC(=O)O)CCCC(O)COc1ccc(C(F)(F)F)cc1 (configuration not stated) | inactive | 1 mg/kg | inactive | – | – | – | – | –
14 | CS(=O)(=O)N(CCCCCCC(=O)O)CCCC(O)COc1ccccc1F (configuration not stated) | inactive | 0.15 mg/kg | inactive | – | – | – | – | –
15 | CC(=O)C(CC#CCCCC(=O)O)CCCC(O)COc1ccc(F)cc1 (configuration not stated) | inactive | 0.25 mg/kg | inactive | – | – | – | – | –
16 | CS(=O)(=O)N(CCCCCCC(=O)O)CCCC(O)COc1cccc(Cl)c1 (configuration not stated) | – | 1 mg/kg | inactive | 5 | – | – | – | –
17 | CS(=O)(=O)N(CCCCCCC(=O)O)CCCC(O)CS(=O)(=O)c1ccc(F)cc1 (configuration not stated) | – | > 10 mg/kg | inactive | 3 | – | – | – | –
18 | CC(O)C(CCCCCCC(=O)O)CCCC(O)COc1cccc(Cl)c1 (configuration not stated) | – | 7.5 mg/kg | inactive | 2 | – | – | – | –
19 | CC(=O)C(CCCCCCC(=O)O)CCCC(O)COc1ccccc1O (configuration not stated) | inactive | 5 mg/kg | inactive | – | – | – | – | –
20 | CS(=O)(=O)N(CCCCCCC(=O)O)CCCC(O)COc1ccc(Cl)cc1 (configuration not stated) | – | 10 mg/kg | – | 31 | 8 | 21 | – | –
21 | CC(=O)C(CCCCCCC(=O)O)CCCC(O)COc1ccc(F)cc1 (configuration not stated) | – | 0.5 mg/kg | inactive | 4 | – | – | – | –
22 | CC(=O)C(CCCCCCC(=O)O)CCCC(O)COc1ccc(C(C)(C)C)cc1 (configuration not stated) | inactive | 10 mg/kg | inactive | – | – | – | – | –
23 | CS(=O)(=O)N(CCCCCCC(=O)O)CCCC(O)COc1cccc(F)c1 (configuration not stated) | – | 1 mg/kg | – | 4 | – | 2 | – | –
24 | CC(O)C(C/C=C\CCCC(=O)O)CCCC(O)COc1ccc(F)cc1 (configuration not stated) | – | 0.12 mg/kg | inactive | 3 | – | – | – | –
25 | CS(=O)(=O)N(C/C=C\CCCC(=O)O)C/C=C/C(O)COc1ccc(F)cc1 (configuration not stated) | – | 0.01 mg/kg | – | 11 | 2 | 4 | – | –
26 | CCCCC[C@H](O)/C=C/[C@H]1[C@H](O)CC(=O)[C@@H]1CCCCCCC(=O)O [ALPROSTADIL] | – | – | – | – | 60 | – | – | 0.02 mg/kg
27 | CC(=O)C(C/C=C\CCCC(=O)O)CCCC(O)COc1ccc(F)cc1 (configuration not stated) | – | 0.09 mg/kg | inactive | 2 | – | – | – | –
28 | CC(=O)Oc1ccccc1C(=O)O [ASPIRIN] | – | 4.5 mg/kg | – | – | – | – | – | –
29 | CCCCCC(O)CCCN(CCCCCCC(=O)O)S(C)(=O)=O (racemic) | – | 6 mg/kg | – | 61 | 40 | 56 | – | –
